A selection: hits, their analogues and other compounds. The true share with any hit is near 1.8%.
Furin inh: human furin inhibition; P09958; purified furin, fluorogenic substrate cleavage; inhibition, % at 20 µM or 30 µM; 0.061% of 220,000 active; AID 463115; in the data active = inhibition above about 25%
Target sequence (P09958 108-714 limits assumed): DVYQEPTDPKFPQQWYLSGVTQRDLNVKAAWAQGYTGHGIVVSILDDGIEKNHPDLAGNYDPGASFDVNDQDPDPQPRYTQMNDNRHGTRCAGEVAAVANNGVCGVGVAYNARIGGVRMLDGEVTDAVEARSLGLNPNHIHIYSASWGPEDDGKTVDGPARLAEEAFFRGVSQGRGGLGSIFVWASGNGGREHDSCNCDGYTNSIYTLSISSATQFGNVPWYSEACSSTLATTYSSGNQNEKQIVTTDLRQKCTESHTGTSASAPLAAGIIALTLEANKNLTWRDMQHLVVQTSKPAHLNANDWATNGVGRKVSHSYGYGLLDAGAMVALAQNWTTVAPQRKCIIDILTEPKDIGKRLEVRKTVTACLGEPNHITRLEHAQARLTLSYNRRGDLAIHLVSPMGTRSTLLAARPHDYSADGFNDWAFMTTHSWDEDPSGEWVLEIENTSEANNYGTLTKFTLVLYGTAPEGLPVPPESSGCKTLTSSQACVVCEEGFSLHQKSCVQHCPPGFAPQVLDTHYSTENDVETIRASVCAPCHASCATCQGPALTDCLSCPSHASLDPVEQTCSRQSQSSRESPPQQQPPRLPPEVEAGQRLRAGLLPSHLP
HSV replic up: increases HSV replication in cells. 0.005% of 220,000 active. HSV replication augmentation in cells, fold increase. maximum fold increase; in the data active = maximum fold increase above about 1.5; inconclusive = no clear call, values can overlap the other calls; tested in PC3 cells
Autophagy mod: modulators of autophagy | calls only at 10 µM (by protocol) | AID 463193 | 0.98% of 190,000 active | MEF GFP-LC3 puncta imaging; test concentration mostly 10 µM;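 active = percentage of spot-positive cells more than 3 SD above its plate mean, without a fluorescence outlier flag or 80% toxicity; inconclusive = no clear call, values can overlap the other calls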;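 also: spot-positive cell cutoff set from DMSO-treated cells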
Dynein transport: dynein cargo transport inhibition; 0.47% of 220,000 active; 3617.4 mouse cells, GR-EGFP nuclear translocation imaging; test concentration mostly 20 µM; stimulated with dexamethasone, 1 µM; stronger effect = lower value; z-score, hits read low;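 active = plate z-score of nuclear minus cytoplasmic receptor signal below a set negative limit, without overly bright fluorescence or cell loss, cut at about -3.5 in these data, passing the limit was not always enough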;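 also: z-score of nuclear minus cytoplasmic ring GR-EGFP intensity difference per well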
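Buffer or medium: tet-free medium with charcoal-stripped serum / Also added: dexamethasone agonist, 1.0 µM final, for 30 min / Timing: induction 48 h, compound 1 h, agonist 30 min / Measured by: high-content fluorescence imaging after fixation / Read-out: nuclear-to-cytoplasmic GR-EGFP distribution per well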
TNF necrop inh: blocks TNF-alpha induced death of Jurkat FADD-/- cells; 0.068% of 220,000 active; Jurkat FADD-/- TNF necroptosis rescue, ATP luminescence, 24 h; 0 = TNF only, 100 = no-TNF cells; activation (protection from cell death), % at 10 µM;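 active = activation, meaning protection from cell death, of at least 50% relative to plate controls; inactive = activation below 50%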;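 also: necroptosis triggered by 40 ng/mL TNF-alpha added together with compound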
zVAD death inh: L929 zVAD cell death inhibition. L929 zVAD necroptosis rescue, ATP luminescence, 24 h; with zVAD 60 µM. viability rescue, % at 10 µM. 0.38% of 220,000 active;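 active = activation, scaled between plate controls, above about 75%, limit read from the data; inactive = activation under that limit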;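 also: 0% = zVAD with DMSO and 100% = DMSO alone without zVAD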
zVAD necrop conf: confirmed blocker of zVAD induced death in L929 cells | shares compounds with zVAD death inh | L929 zVAD-induced necroptosis rescue, ATP luminescence, 24 h | activation (protection from necroptosis), % at 10 µM | 16% of 760 active;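 active = mean protection from necroptosis of at least 50% over duplicate tests; inactive = mean protection below 50%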;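 also: 0% = cells with zVAD alone and 100% = vehicle cells without zVAD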
* marks the source's active call; other numbers are inactive results; i = inactive; ? = inconclusive; nt = not tested or not shown; + = active, no number.

SMILES | Furin inh | HSV replic up | Autophagy mod | Dynein transport | TNF necrop inh | zVAD death inh | others
CCOC(=O)c1sc2cc([N+](=O)[O-])cc(SCCO)c2c1N | -6 | i | + | -1.5 | 2 | 0
Cc1cc(C(C)(C)C)ccc1OCCCCN1CCCC1 | -16 | i | i | -0.69 | 1 | 1
O=C(Nc1ccc(S(=O)(=O)N2CCCC2)cc1)c1ccc2c(=O)n3c(nc2c1)CCCCC3 | -24 | i | i | -0.15 | -2 | 4
CCC(=O)Nc1nc2ccc3sc(C)nc3c2s1 | -15 | i | i | 0.61 | -4 | 79* | zVAD necrop conf=8
CCc1ccc(NC(=O)CSc2nc3n[nH]c(C)c3c(=N)n2-c2cccc(OC)c2)cc1 | -27 | i | i | 0.44 | -15 | 91* | zVAD necrop conf=56*
O=C(NC12CC3CC(CC(C3)C1)C2)c1ccc(-c2ccc(Cl)cc2)o1 | -10 | i | i | 0.084 | 4 | 82* | zVAD necrop conf=2
COc1ccc(-c2oc3ccccc3c(=O)c2OC(=O)c2ccc(C)cc2)cc1 | -14 | i | i | 0.2 | -10 | 1
COc1ccc(C2=NOC(C(=O)Nc3cccnc3)C2)cc1OC (stereo not given) | -14 | i | nt | 0.91 | 4 | 1
COc1ccc(CCNC(=O)c2ccc(C)s2)cc1OC | -18 | i | i | 2.2 | 1 | 3
O=C(CSc1nc2ccc(Nc3nc(N4CCOCC4)nc(N4CCOCC4)n3)cc2s1)N1CCOCC1 | -20 | i | i | -0.049 | 3 | 3
O=c1cc(-c2c(F)c(F)c(F)c(F)c2F)oc2ccccc12 | -6 | i | i | -0.63 | -11 | -1
CCCCNc1cc(Cl)nc(N)n1 | -9 | i | nt | -0.92 | -3 | 1
CCc1cccc2c(C(=O)COC(=O)c3ccc(O)cc3)c[nH]c12 | -7 | i | i | -0.26 | 7 | 77* | zVAD necrop conf=74*
Cc1ccc(N(CC(=O)Nc2ccc3c(c2)OCCO3)S(C)(=O)=O)cc1 | -36 | i | i | -0.59 | 2 | 4
CNC(=O)c1cc(Nc2nnc(-c3ccc(O)cc3)c3ccccc23)ccc1OC | -3 | i | i | 0.48 | -2 | 80* | zVAD necrop conf=2
CC1=NN(c2ccccc2)C(=O)/C1=C\c1sccc1C | -19 | i | nt | 0.33 | -2 | 2
CC(C)Oc1ccc(C2CC(=O)N(c3cccc(Br)c3)C2=O)cc1 (stereo not given) | -4 | i | nt | 1.5 | 2 | 0
CC(C)OCCCNC(=S)Nc1ccc(S(N)(=O)=O)cc1 | -11 | i | i | -0.53 | 3 | 75* | zVAD necrop conf=2
CCCN(CCC)C(=O)Cn1c(=O)c2ccccc2n2c(=S)sc(-c3ccccc3C)c12 | -8 | i | i | -1.6 | 2 | 1
Cc1nc2ccc(NC(=O)c3cncc(Br)c3)cc2s1 | -17 | i | nt | -0.76 | 2 | 2
CC1CCCC(NC(=O)CCNS(=O)(=O)c2ccc(Br)cc2)C1C (stereo not given) | -19 | i | i | -0.025 | 1 | 77* | zVAD necrop conf=7
COc1cc(/C=N/Nc2nc3ccccc3o2)cc(OC)c1O | -10 | i | i | -0.71 | 14 | 4
O=C(O)CNC(=O)/C(=C\c1ccc2c(c1)OCO2)NC(=O)c1ccc(Br)cc1 | -17 | i | i | -0.32 | 0 | 15
CCN(CC)CCc1c(C)[nH]c(C(=O)OCc2ccccc2)c1C | -16 | i | i | -0.076 | -1 | 76* | zVAD necrop conf=38
CCCCN(C)CCCNC(=O)/C=C1\Sc2ccccc2NC1=O | -23 | nt | i | -0.33 | 5 | 75* | zVAD necrop conf=24
SMILES | Furin inh | HSV replic up | Autophagy mod | Dynein transport | TNF necrop inh | zVAD death inh | others
O=C(C1CC1)N1CCN(S(=O)(=O)c2ccc3c(c2)OCCO3)CC1 | -21 | i | i | 0.27 | 1 | 1
CCCCn1c(-c2nonc2N)nc2ccccc21 | -27 | i | i | 0.4 | -2 | 0
CN(C)c1nnnn1-c1ccc(Oc2ncc(C(F)(F)F)cc2Cl)cc1 | -6 | i | i | 2.5 | -1 | -2
COc1cc(/C=N/NC(=O)c2ccc3ccccc3c2)ccc1Oc1ccc([N+](=O)[O-])cn1 | -23 | i | i | 0.65 | 6 | 76* | zVAD necrop conf=4
Cc1ccc2nc3ccc(N4CCCCCCC4)nn3c(=O)c2c1 | -6 | i | i | -0.9 | 5 | 87* | zVAD necrop conf=0
O=C(Nc1ccc2c(c1)OCO2)Nc1ccc(Br)cn1 | -14 | i | i | -1.9 | 8 | 79* | zVAD necrop conf=1
COc1ccccc1C(=O)n1nc(-c2cccnc2)nc1NCc1ccccc1 | -14 | i | i | -0.32 | 1 | 77* | zVAD necrop conf=16
N=C1SC(CC(=O)Nc2ccccc2[N+](=O)[O-])C(=O)N1c1ccccc1 (stereo not given) | -26 | i | nt | 0.13 | 0 | 1
CCN(CC(=O)Nc1c(F)cccc1F)C(=O)CCc1ccc(OC)cc1 | -26 | i | i | 1.3 | 0 | 1
COc1ccc(/C=N/n2c(=O)[nH]c3c([nH]c4ccc(F)cc43)c2=O)cc1CN1CCCCC1 | -54 | i | nt | 0.14 | 2 | 0
CN(C)C(=O)C1Cc2ccccc2CN1S(=O)(=O)c1cccs1 (stereo not given) | -11 | i | i | 1.3 | 1 | -1
Cc1ccnc(NC(c2cccnc2)c2ccc3cccnc3c2O)c1 (stereo not given) | -7 | i | i | -0.13 | -6 | -1
O=C(c1ccccc1)c1ccc(COC(=O)c2cnccn2)cc1 | -10 | i | i | 0.32 | -1 | 1
CCCC(=O)n1nc(-c2cccnc2)nc1NCc1ccc(OC)cc1 | -30 | i | i | -1.3 | 3 | 80* | zVAD necrop conf=0
COc1ccc(C(C)(C)C)cc1NC(=O)COC(=O)c1ncc(Cl)c(Cl)c1Cl | -11 | i | i | -1.2 | 2 | 1
CCOC(=O)c1c(C)[nH]c(O)c1C=Nc1ccccc1 | -12 | i | i | 0.22 | -12 | 87* | zVAD necrop conf=0
C[C@H](N=C1NS(=O)(=O)c2ccccc21)C(=O)OCc1cc([N+](=O)[O-])cc2c1OCOC2 | -22 | i | nt | 0.29 | -1 | 0
O=C(Nc1ccc2c(c1)OCCO2)Nc1ccc2c(c1)OCO2 | -31 | i | i | -0.64 | -2 | 1
Cc1cc([N+](=O)[O-])cc2c1NC(=O)C2(O)N1CCOCC1 (stereo not given) | -18 | i | i | -0.56 | -1 | 3
Cc1cccc(OCC(=O)Nc2ccccc2-c2ccccc2)c1 | -14 | i | i | -0.39 | 1 | 75* | zVAD necrop conf=1

High-throughput results from PubChem.
